Legend:
[1] = Cytotoxicity against human HuH7 cells assessed as cell viability at 50 uM after 24 hrs
[2] = tested on: Semliki Forest virus; experiment: Antiviral activity against SFV infected in BHK cells assessed as surviving virus fraction at 50 uM after 14 hrs by luciferase reporter gene assay; format: functional; parameters: scale not given here
[3] = tested on: Semliki Forest virus; experiment: Antiviral activity against SFV infected in BHK cells after 14 hrs by luciferase reporter gene assay; format: functional, organism-based
Method in brief: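 SFV-Rluc reporter virus from infectious cDNA clone; BHK-21 cells infected at low multiplicity (0.001 PFU/cell) and incubated 14 h, spanning over 2 infectious cycles. Serial dilutions of each derivative tested. Luciferase read-out as surviving virus fraction. IC50 from a sigmoidal dose-response fit; means ± SD, n = 6. 3′-Amino-3′-deoxyadenosine (20 µM) served as screen positive control.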

[4] = Cytotoxicity against human HuH7 cells assessed as cell viability at 500 uM after 24 hrs; format: cell-based, Huh-7; settings: read-out: Activity
Method in brief: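 Huh-7 human hepatocellular carcinoma cells exposed 24 h to derivative at 500 µM in an extended cytotoxicity analysis. Viability measured as intracellular ATP content and reported as surviving fraction.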

In the case of `COc1cccc(-n2c(=O)n3n(c2=O)[C@]2(C(C)C)CC[C@]4(COC(C)=O)CC[C@]5(C)C(=C42)[C@@H]3C[C@@H]2[C@@]3(C)CC[C@H](OC(C)=O)C(C)(C)[C@@H]3CC[C@]25C)c1`, the viability at 24 h, 50 µM [1] is reported as 93% and the Activity [2] is reported as 121%.
Compound `C=C(C)[C@@H]1CC[C@]2(C(=O)OC)CC[C@]3(C)[C@H](CC[C@@H]4[C@@]5(C)CC[C@H](O)C(C)(C)[C@@H]5CC[C@]43C)[C@@H]12` [METHYL BETULINATE] has a viability at 24 h, 50 µM [1] of 1% and an Activity [2] of 68%.
For `C=C(C)[C@@H]1CC[C@]2(C(=O)N[C@@H](CC(=O)OC)C(=O)OC)CC[C@]3(C)[C@H](CC[C@@H]4[C@@]5(C)CCC(=O)C(C)(C)[C@@H]5CC[C@]43C)[C@@H]12`, the viability at 24 h, 50 µM [1] was 30% and the Activity [2] was 40%.
Work on `C=C(C)[C@@H]1CC[C@]2(C(=O)OC)CC[C@]3(C)[C@H](CC[C@@H]4[C@@]5(C)CCC(=O)C(C)(C)[C@@H]5CC[C@]43C)[C@@H]12` [METHYL BETULONATE] yielded a viability at 24 h, 50 µM [1] of 83% and an Activity [2] of 71%.
Compound `C=C(C)[C@@H]1CC[C@]2(COC(C)=O)CC[C@]3(C)[C@H](CC[C@@H]4[C@@]5(C)CC[C@H](O)C(C)(C)[C@@H]5CC[C@]43C)[C@@H]12` has a viability at 24 h, 50 µM [1] of 87%, an Activity [2] of 3% and an IC50 ([3]; read-out: IC50) of 12.1 µM. It also gave an IC50 ([3]; read-out: pIC50 (converted)) of 12 µM and a viability at 24 h, 500 µM [4] greater than 80%.
With `C=C(C)[C@@H]1CC[C@]2(COC3CCCCO3)CC[C@]3(C)[C@H](CC[C@@H]4[C@@]5(C)CC[C@H](OC(C)=O)C(C)(C)[C@@H]5CC[C@]43C)[C@@H]12` (some centres undefined) the viability at 24 h, 50 µM [1] was 91%, the Activity [2] was 10% and the IC50 ([3]; read-out: IC50) was 24.7 µM. It also gave an IC50 ([3]; read-out: pIC50 (converted)) of 24.5 µM and a viability at 24 h, 500 µM [4] greater than 80%.
Work on `CC(=O)OC[C@]12CC[C@]3(C(C)C)C1=C1[C@H](C[C@@H]4[C@@]5(C)CC[C@H](OC(C)=O)C(C)(C)[C@@H]5CC[C@@]4(C)[C@]1(C)CC2)n1c(=O)n(-c2ccc(F)cc2)c(=O)n13` yielded a viability at 24 h, 50 µM [1] of 95% and an Activity [2] of 64%.
`C=C(C)[C@@H]1CC[C@]2(C=O)CC[C@]3(C)[C@H](CC[C@@H]4[C@@]5(C)CC[C@H](O)C(C)(C)[C@@H]5CC[C@]43C)[C@@H]12` [BETULINALDEHYDE] gave a viability at 24 h, 50 µM [1] of 0% and an Activity [2] of 1%.
`C=C(C)[C@@H]1CC[C@]2(COC(=O)CCC(C)=O)CC[C@]3(C)[C@H](CC[C@@H]4[C@@]5(C)CC[C@H](OC(=O)CCC(C)=O)C(C)(C)[C@@H]5CC[C@]43C)[C@@H]12` showed a viability at 24 h, 50 µM [1] of 109% and an Activity [2] of 74%.
`C=C(C)[C@@H]1CC[C@]2(COC(C)=O)CC[C@]3(C)[C@H](CC[C@@H]4[C@@]5(C)CC=CC(C)(C)[C@@H]5CC[C@]43C)[C@@H]12` gave a viability at 24 h, 50 µM [1] of 95% and an Activity [2] of 98%.
`C=C(C)[C@@H]1CC[C@]2(C#N)CC[C@]3(C)[C@H](CC[C@@H]4[C@@]5(C)CC[C@H](OC(C)=O)C(C)(C)[C@@H]5CC[C@]43C)[C@@H]12` showed a viability at 24 h, 50 µM [1] of 69% and an Activity [2] of 60%.
In the case of `C=C(C)[C@@H]1CC[C@]2(/C=N/O)CC[C@]3(C)[C@H](CC[C@@H]4[C@@]5(C)CC/C(=N\O)C(C)(C)[C@@H]5CC[C@]43C)[C@@H]12` [BETULIN-3,28-DIOXIME], the viability at 24 h, 50 µM [1] is reported as 80% and the Activity [2] is reported as 121%.
Compound `C=C(C)[C@@H]1CC[C@]2(COC(=O)COc3cc(C(C)C)ccc3C)CC[C@]3(C)[C@H](CC[C@@H]4[C@@]5(C)CC[C@H](O)C(C)(C)[C@@H]5CC[C@]43C)[C@@H]12` has a viability at 24 h, 50 µM [1] of 103% and an Activity [2] of 80%.
`CCn1c(=O)n2n(c1=O)[C@]1(C(C)C)CC[C@]3(COC(C)=O)CC[C@]4(C)C(=C31)[C@@H]2C[C@@H]1[C@@]2(C)CC[C@H](OC(C)=O)C(C)(C)[C@@H]2CC[C@]14C` gave a viability at 24 h, 50 µM [1] of 40% and an Activity [2] of 24%.
In the case of `C=C(C)[C@@H]1CC[C@]2(CO)CC[C@]3(C)[C@H](CC[C@@H]4[C@@]5(C)CC=CC(C)(C)[C@@H]5CC[C@]43C)[C@@H]12`, the viability at 24 h, 50 µM [1] is reported as 85% and the Activity [2] is reported as 121%.
In the case of `CC(C)[C@@]12CC[C@]3(COC(=O)c4ccccc4)CC[C@]4(C)C(=C31)[C@H](C[C@@H]1[C@@]3(C)CC[C@H](OC(=O)c5ccccc5)C(C)(C)[C@@H]3CC[C@]14C)n1c(=O)n(C)c(=O)n12`, the viability at 24 h, 50 µM [1] is reported as 108% and the Activity [2] is reported as 22%.
With `C=C(C)[C@@H]1CC[C@]2(C#N)CC[C@]3(C)[C@H](CC[C@@H]4[C@@]5(C)CC/C(=N\OC(C)=O)C(C)(C)[C@@H]5CC[C@]43C)[C@@H]12` the viability at 24 h, 50 µM [1] was 85% and the Activity [2] was 73%.
Work on `CC(=O)OC[C@]12CC[C@]3(C(C)C)C1=C1[C@H](C[C@@H]4[C@@]5(C)CC[C@H](OC(C)=O)C(C)(C)[C@@H]5CC[C@@]4(C)[C@]1(C)CC2)n1c(=O)n(-c2ccc4c(c2)CCC4)c(=O)n13` yielded a viability at 24 h, 50 µM [1] of 93% and an Activity [2] of 81%.
In the case of `CCC(=O)OC[C@]12CC[C@]3(C(C)C)C1=C1[C@H](C[C@@H]4[C@@]5(C)CC[C@H](OC(=O)CC)C(C)(C)[C@@H]5CC[C@@]4(C)[C@]1(C)CC2)n1c(=O)n(C)c(=O)n13`, the viability at 24 h, 50 µM [1] is reported as 75% and the Activity [2] is reported as 21%.
For `CC(C)[C@@]12CC[C@]3(COC(=O)C4CCCCC4)CC[C@]4(C)C(=C31)[C@H](C[C@@H]1[C@@]3(C)CC[C@H](OC(=O)C5CCCCC5)C(C)(C)[C@@H]3CC[C@]14C)n1c(=O)n(C(C)(C)C)c(=O)n12`, the viability at 24 h, 50 µM [1] was 83% and the Activity [2] was 40%.
In the case of `C=C(C)[C@@H]1CC[C@]2(COC(=O)c3ccccc3NC(C)=O)CC[C@]3(C)[C@H](CC[C@@H]4[C@@]5(C)CC[C@H](O)C(C)(C)[C@@H]5CC[C@]43C)[C@@H]12`, the viability at 24 h, 50 µM [1] is reported as 94% and the Activity [2] is reported as 82%.
In the case of `C=C(C)[C@@H]1CC[C@]2(/C=N/O)CC[C@]3(C)[C@H](CC[C@@H]4[C@@]5(C)CC[C@H](O)C(C)(C)[C@@H]5CC[C@]43C)[C@@H]12`, the viability at 24 h, 50 µM [1] is reported as 82% and the Activity [2] is reported as 55%.
Compound `C=C(C)[C@@H]1CC[C@]2(C(=O)Oc3ccc(C=O)cc3OC)CC[C@]3(C)[C@H](CC[C@@H]4[C@@]5(C)CCC(=O)C(C)(C)C5CC[C@]43C)[C@@H]12` (some centres undefined) [VANILLINYL BETULONATE] has a viability at 24 h, 50 µM [1] of 89% and an Activity [2] of 43%.
Compound `CC(C)[C@@]12CC[C@]3(COC(=O)c4ccccc4)CC[C@]4(C)C(=C31)[C@H](C[C@@H]1[C@@]3(C)CC[C@H](OC(=O)c5ccccc5)C(C)(C)[C@@H]3CC[C@]14C)n1c(=O)n(-c3ccccc3)c(=O)n12` has a viability at 24 h, 50 µM [1] of 88% and an Activity [2] of 50%.
Work on `CCCC(=O)OC[C@]12CC[C@]3(C(C)C)C1=C1[C@H](C[C@@H]4[C@@]5(C)CC[C@H](OC(=O)CCC)C(C)(C)[C@@H]5CC[C@@]4(C)[C@]1(C)CC2)n1c(=O)n(C)c(=O)n13` yielded a viability at 24 h, 50 µM [1] of 93%, an Activity [2] of 18% and an IC50 ([3]; read-out: IC50) of 30.1 µM. It also gave an IC50 ([3]; read-out: pIC50 (converted)) of 30.2 µM.
`C=C(C)[C@@H]1CC[C@]2(COC(=O)/C=C/c3ccccc3)CC[C@]3(C)[C@H](CC[C@@H]4[C@@]5(C)CC[C@H](O)C(C)(C)[C@@H]5CC[C@]43C)[C@@H]12` showed a viability at 24 h, 50 µM [1] of 96% and an Activity [2] of 111%.
Work on `C=C(C)[C@@H]1CC[C@]2(COC(=O)CBr)CC[C@]3(C)[C@H](CC[C@@H]4[C@@]5(C)CC[C@H](O)C(C)(C)[C@@H]5CC[C@]43C)[C@@H]12` yielded a viability at 24 h, 50 µM [1] of 11% and an Activity [2] of 125%.
In the case of `C=C(C)[C@@H]1CC[C@]2(COC(=O)C3C(C=C(C)C)C3(C)C)CC[C@]3(C)[C@H](CC[C@@H]4[C@@]5(C)CC[C@H](O)C(C)(C)[C@@H]5CC[C@]43C)[C@@H]12` (some centres undefined), the viability at 24 h, 50 µM [1] is reported as 90% and the Activity [2] is reported as 95%.
Work on `CC(C)[C@@]12CC[C@]3(CO)CC[C@]4(C)C(=C31)[C@H](C[C@@H]1[C@@]3(C)CC[C@H](O)C(C)(C)[C@@H]3CC[C@]14C)n1c(=O)n(-c3ccccc3)c(=O)n12` yielded a viability at 24 h, 50 µM [1] of 85% and an Activity [2] of 73%.
With `C=C(C)[C@@H]1CC[C@]2(COC(=O)c3cccnc3)CC[C@]3(C)[C@H](CC[C@@H]4[C@@]5(C)CC[C@H](O)C(C)(C)[C@@H]5CC[C@]43C)[C@@H]12` the viability at 24 h, 50 µM [1] was 94% and the Activity [2] was 43%.
For `CC(C)[C@@]12CC[C@]3(COC(=O)C4CCCCC4)CC[C@]4(C)C(=C31)[C@H](C[C@@H]1[C@@]3(C)CC[C@H](OC(=O)C5CCCCC5)C(C)(C)[C@@H]3CC[C@]14C)n1c(=O)n(C)c(=O)n12`, the viability at 24 h, 50 µM [1] was 97% and the Activity [2] was 44%.
`C=C(C)[C@@H]1CC[C@]2(COC(C)=O)CC[C@]3(C)[C@H](CC[C@@H]4[C@@]5(C)CC[C@H](OC(C)=O)C(C)(C)[C@@H]5CC[C@]43C)[C@@H]12` [BETULIN DIACETATE] showed a viability at 24 h, 50 µM [1] of 97%, an Activity [2] of 21% and an IC50 ([3]; read-out: IC50) of 9.1 µM. The IC50 ([3]; read-out: pIC50 (converted)) was 9.12 µM.
With `CC(C)C(=O)OC[C@]12CC[C@]3(C(C)C)C1=C1[C@H](C[C@@H]4[C@@]5(C)CC[C@H](OC(=O)C(C)C)C(C)(C)[C@@H]5CC[C@@]4(C)[C@]1(C)CC2)n1c(=O)n(C)c(=O)n13` the viability at 24 h, 50 µM [1] was 106%, the Activity [2] was 24% and the viability at 24 h, 500 µM [4] was greater than 80%.
In the case of `C=C(C)[C@@H]1CC[C@]2(COS(C)(=O)=O)CC[C@]3(C)[C@H](CC[C@@H]4[C@@]5(C)CC[C@H](OC(C)=O)C(C)(C)[C@@H]5CC[C@]43C)[C@@H]12`, the viability at 24 h, 50 µM [1] is reported as 99% and the Activity [2] is reported as 46%.
